Each block holds one compound with its values, some of them ahead of it.
Legend:
A498 [1] = test: Antiproliferative activity against human A498 cells assessed as reduction in cell viability at 30 uM incubated for 72 hrs by MTT assay relative to control; format: functional; settings: A498, 72 h
Procedure, shortened: (§1)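 MTT read-out. Cells seeded at 1,000-2,200/well, grown 12 hr at 37 °C, then compound added for 72 hr. MTT for 4 hr, formazan dissolved in DMSO, absorbance at 490 nm. Untreated-cell OD taken as 100% proliferation; inhibition reported at 30 μM.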

OS-RC-2 [2] = test: Antiproliferative activity against human OS-RC2 cells assessed as reduction in cell viability at 30 uM incubated for 72 hrs by MTT assay relative to control; format: functional; settings: OS-RC-2, 72 h; procedure, shortened: as §1
[3] = target: Speckle-type POZ protein (Homo sapiens) (UniProt O43791); test: Binding affinity to recombinant N-terminal GST/His-tagged MATH binding domain SPOP (unknown origin) expressed in Escherichia coli BL21 (DE3) assessed as change in melting temperature at 10 fold compound incubated for 15 mins by nano differential scanning fluorimetry (reference value: -1.7 degreeC)
[4] = target: Speckle-type POZ protein (Homo sapiens) (UniProt O43791); test: Binding affinity to recombinant N-terminal GST/His-tagged MATH binding domain SPOP (unknown origin) expressed in Escherichia coli BL21 (DE3) assessed as change in melting temperature at 20 fold compound incubated for 15 mins by nano differential scanning fluorimetry (reference value: -3.8 degreeC)
A498 [5] = test: Antiproliferative activity against human A498 cells assessed as reduction in cell viability incubated for 72 hrs by MTT assay; format: functional, cell-based; settings: A498, 72 h
Procedure, shortened: (§2)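 MTT read-out. Cells seeded at 1,000-2,200/well, grown 12 hr at 37 °C before compound, then exposed 72 hr. MTT for 4 hr, formazan dissolved in DMSO, A490 read. Untreated cells = 100% proliferation. IC50 quantitated; mean ± SD, n = 3.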

OS-RC-2 [6] = test: Antiproliferative activity against human OS-RC2 cells assessed as reduction in cell viability incubated for 72 hrs by MTT assay; format: functional, cell-based; settings: OS-RC-2, 72 h; procedure, shortened: as §2

Chain of Speckle-type POZ protein (Homo sapiens) (O43791 whole entry, the tested form may be a part): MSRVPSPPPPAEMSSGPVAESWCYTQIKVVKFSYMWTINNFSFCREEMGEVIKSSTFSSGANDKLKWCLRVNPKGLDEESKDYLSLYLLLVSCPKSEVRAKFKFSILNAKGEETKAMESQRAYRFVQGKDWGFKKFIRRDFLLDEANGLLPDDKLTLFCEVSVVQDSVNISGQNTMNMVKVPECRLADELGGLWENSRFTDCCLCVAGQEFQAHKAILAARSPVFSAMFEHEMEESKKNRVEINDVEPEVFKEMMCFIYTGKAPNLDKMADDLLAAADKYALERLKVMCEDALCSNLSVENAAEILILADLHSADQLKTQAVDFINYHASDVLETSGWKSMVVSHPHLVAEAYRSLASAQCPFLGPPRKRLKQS

Compound: Cc1cccn2c(=O)c3cc(C(=O)O)c(=N)n(CCc4ccc(Cl)cc4)c3nc12
inhibition at 30 µM (A498 [1]): 57% | inhibition at 30 µM (OS-RC-2 [2]): 30%

Compound: Cc1cccn2c(=O)c3cc(C(=O)NCCCN4CCOCC4)c(=N)n(C)c3nc12
inhibition at 30 µM (A498 [1]): 59% | inhibition at 30 µM (OS-RC-2 [2]): 62%

Compound: Cc1cccn2c(=O)c3cc(C(=O)NCCCN4CCOCC4)c(=N)n(C(C)C)c3nc12
inhibition at 30 µM (A498 [1]): 11% | inhibition at 30 µM (OS-RC-2 [2]): 15%

Compound: Cc1cccn2c(=O)c3cc(C(=O)NCCCN4CCOCC4)c(=N)n(Cc4ccccc4)c3nc12
inhibition at 30 µM (A498 [1]): 58% | inhibition at 30 µM (OS-RC-2 [2]): 46%

Compound: CCOC(=O)c1cc2cnccc2n(CCc2ccccc2)c1=O
inhibition at 30 µM (A498 [1]): 14% | inhibition at 30 µM (OS-RC-2 [2]): 15%

Compound: Cc1cccn2c(=O)c3cc(C(=O)NCCCN4CCOCC4)c(=N)n(Cc4ccncc4)c3nc12
inhibition at 30 µM (A498 [1]): 48% | inhibition at 30 µM (OS-RC-2 [2]): 35%

Compound: Cc1cccn2c(=O)c3cc(C(=O)NCCCN4CCOCC4)c(=N)n(C4CCCCC4)c3nc12
inhibition at 30 µM (A498 [1]): 37% | inhibition at 30 µM (OS-RC-2 [2]): 22%

Compound: O=C(NCCc1ccc(F)cc1)c1cc2cccnc2n(CCc2ccccc2)c1=O
inhibition at 30 µM (A498 [1]): 8% | inhibition at 30 µM (OS-RC-2 [2]): 14%

ΔTm [3]: 1.7 °C | ΔTm [4]: 1.9 °C
Compound: CCOC(=O)c1cc2c(=O)n3cccc(C)c3nc2n(-c2ccc(F)cc2)c1=N
inhibition at 30 µM (A498 [1]): 33% | inhibition at 30 µM (OS-RC-2 [2]): 16%

Compound: CCCn1c(=N)c(C(=O)O)cc2c(=O)n3cccc(C)c3nc21
inhibition at 30 µM (A498 [1]): 21% | inhibition at 30 µM (OS-RC-2 [2]): 29%

Compound: Cc1cccn2c(=O)c3cc(C(=O)NCC4CCCO4)c(=N)n(CCc4cccs4)c3nc12 (configuration not stated)
inhibition at 30 µM (A498 [1]): 86% | inhibition at 30 µM (OS-RC-2 [2]): 83%

Compound: CCCn1c(=N)c(C(=O)OCC)cc2c(=O)n3cccc(C)c3nc21
inhibition at 30 µM (A498 [1]): 38% | inhibition at 30 µM (OS-RC-2 [2]): 35%

Compound: Cc1ccc(CCn2c(=N)c(C(=O)O)cc3c(=O)n4cccc(C)c4nc32)cc1
inhibition at 30 µM (A498 [1]): 51% | inhibition at 30 µM (OS-RC-2 [2]): 31%

Compound: CCN(CC)CCn1c(=N)c(C(=O)NCCCN2CCOCC2)cc2c(=O)n3cccc(C)c3nc21
inhibition at 30 µM (A498 [1]): 86% | inhibition at 30 µM (OS-RC-2 [2]): 89% | IC50 (A498 [5]): 3.5 µM | IC50 (OS-RC-2 [6]): 3.9 µM

Compound: Cc1cccn2c(=O)c3cc(C(=O)O)c(=N)n(Cc4ccco4)c3nc12
inhibition at 30 µM (A498 [1]): 24% | inhibition at 30 µM (OS-RC-2 [2]): 16%

Compound: C#CCn1c(=N)c(C(=O)NCCCN2CCOCC2)cc2c(=O)n3cccc(C)c3nc21
inhibition at 30 µM (A498 [1]): 37% | inhibition at 30 µM (OS-RC-2 [2]): 37%

Compound: Cc1cccn2c(=O)c3cc(C(=O)NCCCN4CCOCC4)c(=N)n(CCc4ccccc4F)c3nc12
inhibition at 30 µM (A498 [1]): 61% | inhibition at 30 µM (OS-RC-2 [2]): 74%

Compound: O=C(NCCc1ccc(F)cc1)c1cc2cnccc2n(CCc2ccccc2)c1=O
inhibition at 30 µM (A498 [1]): 25% | inhibition at 30 µM (OS-RC-2 [2]): 16%

Compound: Cc1cccn2c(=O)c3cc(C(=O)O)c(=N)n(CCc4cccs4)c3nc12
inhibition at 30 µM (A498 [1]): 25% | inhibition at 30 µM (OS-RC-2 [2]): 37%

Compound: CCN(CC)CCNC(=O)c1cc2cccnc2n(CCc2ccccc2)c1=O
inhibition at 30 µM (A498 [1]): 13% | inhibition at 30 µM (OS-RC-2 [2]): 30%

Compound: Cc1ccn2c(=O)c3cc(C(=O)NCCCN4CCOCC4)c(=N)n(CCc4cccs4)c3nc2c1
inhibition at 30 µM (A498 [1]): 75% | inhibition at 30 µM (OS-RC-2 [2]): 77%

Compound: Cc1cccn2c(=O)c3cc(C(=O)O)c(=N)n(C(C)C)c3nc12
inhibition at 30 µM (A498 [1]): 18% | inhibition at 30 µM (OS-RC-2 [2]): 22%

Compound: CCOC(=O)c1cc2c(=O)n3cccc(C)c3nc2n(Cc2ccco2)c1=N
inhibition at 30 µM (A498 [1]): 59% | inhibition at 30 µM (OS-RC-2 [2]): 56%

Compound: Cc1cccn2c(=O)c3cc(C(=O)NCCCN4CCOCC4)c(=N)n(-c4ccccc4)c3nc12
inhibition at 30 µM (A498 [1]): 12% | inhibition at 30 µM (OS-RC-2 [2]): 23%

Compound: Cc1cccn2c(=O)c3cc(C(=O)NCCCN4CCOCC4)c(=N)n(CCN4CCOCC4)c3nc12
inhibition at 30 µM (A498 [1]): 35% | inhibition at 30 µM (OS-RC-2 [2]): 40%

Compound: CCOC(=O)c1cc2c(=O)n3cccc(C)c3nc2n(CCc2ccccc2)c1=N
inhibition at 30 µM (A498 [1]): 24% | inhibition at 30 µM (OS-RC-2 [2]): 20%

Compound: CCOC(=O)c1cc2c(=O)n3cccc(C)c3nc2n(Cc2ccccc2)c1=N
inhibition at 30 µM (A498 [1]): 24% | inhibition at 30 µM (OS-RC-2 [2]): 26%

Compound: CCCn1c(=N)c(C(=O)NCCCN2CCOCC2)cc2c(=O)n3cccc(C)c3nc21
inhibition at 30 µM (A498 [1]): 57% | inhibition at 30 µM (OS-RC-2 [2]): 66% | IC50 (A498 [5]): 6.4 µM | IC50 (OS-RC-2 [6]): 5.2 µM
